Results: ChEMBL document CHEMBL3112476, “Inhibition of IκB kinase-β and IκB kinase-α by heterocyclic adamantyl arotinoids” (Bioorg Med Chem, 2014)
pIC50: −log10 of the molar value.

Key:
[1] = target: T1, Retinoic acid receptor RXR-alpha (Homo sapiens) (UniProt P19793); assay: Antagonist activity at recombinant GST-tagged RXRalpha LBD (unknown origin) assessed as inhibition of CD3254-induced fluorescein labeled D22 coactivator recruitment at 8 uM after 4 hrs by TR-FRET assay
T1 sequence (whole entry): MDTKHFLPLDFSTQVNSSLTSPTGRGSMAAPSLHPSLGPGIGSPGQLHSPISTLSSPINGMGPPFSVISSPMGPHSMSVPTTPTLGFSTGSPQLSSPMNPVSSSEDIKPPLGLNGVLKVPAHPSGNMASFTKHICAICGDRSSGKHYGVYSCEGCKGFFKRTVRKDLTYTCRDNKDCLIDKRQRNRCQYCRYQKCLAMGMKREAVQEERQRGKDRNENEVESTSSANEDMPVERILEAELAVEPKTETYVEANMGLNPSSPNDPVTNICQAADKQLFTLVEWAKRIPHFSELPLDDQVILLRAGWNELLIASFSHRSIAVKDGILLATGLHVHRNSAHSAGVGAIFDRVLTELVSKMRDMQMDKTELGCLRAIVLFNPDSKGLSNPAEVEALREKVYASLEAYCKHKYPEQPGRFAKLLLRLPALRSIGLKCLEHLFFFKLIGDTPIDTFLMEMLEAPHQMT
In short: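 GST-RXRα LBD (5 nM) was incubated at room temperature with 150 nM fluorescein-D22 peptide in pH 7.4 Hepes binding buffer containing DTT, with a suboptimal concentration of CD3254 plus test ligand (≤1% DMSO). Terbium anti-GST antibody (2 nM) was the donor. The 520/495 nm TR-FRET ratio was read after 4 h and expressed as Delta F% versus controls lacking GST-RXRα.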

[2] = target: T2, Retinoic acid receptor alpha (Homo sapiens, UniProt P10276); assay: Inverse agonist activity at RARalpha (unknown origin)
T2 sequence (P10276 whole entry): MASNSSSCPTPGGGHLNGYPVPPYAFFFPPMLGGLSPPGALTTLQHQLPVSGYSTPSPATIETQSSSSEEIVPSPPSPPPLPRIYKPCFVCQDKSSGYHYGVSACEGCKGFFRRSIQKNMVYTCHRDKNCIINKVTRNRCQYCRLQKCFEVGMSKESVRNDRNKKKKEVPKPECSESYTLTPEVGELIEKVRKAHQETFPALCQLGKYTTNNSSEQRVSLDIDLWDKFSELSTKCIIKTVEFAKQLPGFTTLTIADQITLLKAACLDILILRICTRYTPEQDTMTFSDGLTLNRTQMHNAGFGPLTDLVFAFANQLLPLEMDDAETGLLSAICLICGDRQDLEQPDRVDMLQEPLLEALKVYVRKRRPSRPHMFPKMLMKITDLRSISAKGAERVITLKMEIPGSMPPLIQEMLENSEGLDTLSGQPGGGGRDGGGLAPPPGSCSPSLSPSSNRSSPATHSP

[3] = target: T3, Retinoic acid receptor alpha (Homo sapiens) (UniProt P10276); assay: Antagonist activity at Gal4-fused RARalpha (unknown origin) transfected in HEK293 cells assessed as ATRA-induced transcriptional activity at 4 uM by luciferase/beta-galactosidase reporter gene assay relative to ATRA-treated control; assay type: cell-based; parameters: scale not given: the % may be the effect or the level left
T3 sequence (whole entry): T2 sequence (P10276 whole entry)
In short: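 Same Gal4-RARα HEK-293 UAS-luciferase system, stimulated with 0.1 µM atRA alone or with 4 µM compound (40-fold molar excess); 1 µM UVI2024 served as control antagonist. Background-subtracted luciferase was normalized to β-galactosidase and given as percent of atRA-stimulated cells. Data: 2–3 experiments, triplicate.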

[4] = target: T3, Retinoic acid receptor alpha (Homo sapiens); assay: Agonist activity at Gal4-fused RARalpha (unknown origin) transfected in HEK293 cells assessed as induction of transcriptional activity at 4 uM after 6 hrs by luciferase/beta-galactosidase reporter gene assay relative to control; assay type: cell-based
In short: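 Gal4-RARα or Gal4-RXRα (10 ng) plus 2 ng β-galactosidase vector, calcium phosphate transfection into HEK-293 cells carrying a 5×UAS luciferase reporter. After 16 h, cells were washed and given 5% charcoal-treated FBS medium, then rested 2 h. Stimulation was with 4 µM compound or 0.1% DMSO; controls were 1 µM atRA (RARα) or 1 µM CD3254 (RXRα). Harvest was at 6 h (RARα) or 24 h (RXRα). Luciferase/β-gal ratio was expressed as fold over unstimulated cells. Data: 2 experiments, triplicate.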

Jurkat = assay: Induction of apoptosis in human Jurkat cells assessed as activation of DEVDase at 5 uM after 4 hrs by fluorometric assay relative to control; assay type: functional
In short: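 Jurkat cells (20,000/well, 0.5% FBS RPMI) were treated 4 h with 5 µM compound and lysed 15 min in PIPES pH 7 buffer with NP-40, cytochalasin B and protease inhibitors. An equal volume of 2× caspase buffer containing 100 µM Ac-DEVD-AFC was added. AFC fluorescence (ex 390/em 510 nm) was read every 2 min for 1 h at 37 °C; the linear slope was taken as activity, expressed as fold over DMSO control. Data: 2 experiments, triplicate.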

[5] = Cytotoxicity against human Jurkat T cells assessed as cell viability after 24 hrs by CellTiter-Glo assay; assay type: functional, cell-based
In short: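 Jurkat cells were seeded the day before treatment in RPMI with 0.5% FBS (10,000 cells/well). They were treated in triplicate across an 8-point dose series starting at 10 µM, with DMSO ≤0.1% as solvent control. ATP was measured by CellTiter-Glo luminescence after 24 h; a time-0 reading separated cytostatic from cytotoxic effects. IC50 was fitted from the curve.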

[6] = Cytotoxicity against human Jurkat T cells assessed as cell viability at 4 uM after 24 hrs by CellTiter-Glo assay relative to control; assay type: functional; conditions: read-out: Activity
In short: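 Jurkat cells in 0.5% FBS RPMI were exposed to 4 µM compound or 0.1% DMSO for 24 h. Viability was read as ATP by CellTiter-Glo luminescence and expressed as percent of solvent control; below 60% counted as cell killing. Data: three experiments, triplicate.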

[7] = target: T4, Inhibitor of nuclear factor kappa-B kinase subunit alpha (Homo sapiens) (UniProt O15111); assay: Inhibition of recombinant IKKalpha (unknown origin) using ulight-IkappaomegaBalpha as substrate at 20 uM after 2 hrs by LANCE ultra TR-FRET assay relative to control
T4 sequence (whole entry): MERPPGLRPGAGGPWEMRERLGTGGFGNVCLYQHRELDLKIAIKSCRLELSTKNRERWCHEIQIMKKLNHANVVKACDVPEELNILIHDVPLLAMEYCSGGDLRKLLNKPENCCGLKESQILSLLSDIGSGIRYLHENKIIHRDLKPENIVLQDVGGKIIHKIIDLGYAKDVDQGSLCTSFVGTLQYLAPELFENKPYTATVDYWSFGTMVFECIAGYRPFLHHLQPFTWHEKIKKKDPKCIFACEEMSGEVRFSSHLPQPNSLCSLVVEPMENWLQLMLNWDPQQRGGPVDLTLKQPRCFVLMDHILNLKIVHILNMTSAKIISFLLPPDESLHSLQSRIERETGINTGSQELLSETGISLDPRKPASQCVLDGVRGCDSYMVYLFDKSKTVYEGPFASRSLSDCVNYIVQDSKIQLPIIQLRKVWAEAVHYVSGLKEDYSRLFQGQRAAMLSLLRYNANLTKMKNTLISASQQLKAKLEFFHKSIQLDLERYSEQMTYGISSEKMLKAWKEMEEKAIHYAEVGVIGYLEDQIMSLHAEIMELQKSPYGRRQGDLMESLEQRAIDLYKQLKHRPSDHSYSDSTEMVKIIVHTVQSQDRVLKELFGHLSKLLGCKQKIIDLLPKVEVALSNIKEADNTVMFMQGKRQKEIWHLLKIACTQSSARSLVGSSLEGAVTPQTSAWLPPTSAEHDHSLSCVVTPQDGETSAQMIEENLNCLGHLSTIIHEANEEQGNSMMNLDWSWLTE
In short: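 Recombinant IKKα (4 nM), IKKβ (1 nM) or IKKε (2 nM) in 50 mM Hepes pH 7.4, 10 mM MgCl2, 1 mM EGTA, 2 mM DTT, 0.01% Tween-20. Substrate was 50 nM ULight-IκBα (IKKα/β) or ULight-rpS6 (IKKε); ATP was 1.25 µM (α/β) or 5 µM (ε). Compound was tested at 20 µM. Incubation was 1 h (IKKβ) or 2 h (IKKα/ε) at room temperature, stopped with 20 mM EDTA plus 2 nM Eu-anti-phospho antibody, then TR-FRET 665/615 nm. Results are percent inhibition versus solvent; 3–4 experiments, triplicate.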

[8] = target: T5, Inhibitor of nuclear factor kappa-B kinase subunit beta (Homo sapiens, UniProt O14920); assay: Inhibition of recombinant IKKbeta (unknown origin) using ulight-IkappaomegaBalpha as substrate after 1 hr by LANCE ultra TR-FRET assay
T5 sequence (O14920 whole entry): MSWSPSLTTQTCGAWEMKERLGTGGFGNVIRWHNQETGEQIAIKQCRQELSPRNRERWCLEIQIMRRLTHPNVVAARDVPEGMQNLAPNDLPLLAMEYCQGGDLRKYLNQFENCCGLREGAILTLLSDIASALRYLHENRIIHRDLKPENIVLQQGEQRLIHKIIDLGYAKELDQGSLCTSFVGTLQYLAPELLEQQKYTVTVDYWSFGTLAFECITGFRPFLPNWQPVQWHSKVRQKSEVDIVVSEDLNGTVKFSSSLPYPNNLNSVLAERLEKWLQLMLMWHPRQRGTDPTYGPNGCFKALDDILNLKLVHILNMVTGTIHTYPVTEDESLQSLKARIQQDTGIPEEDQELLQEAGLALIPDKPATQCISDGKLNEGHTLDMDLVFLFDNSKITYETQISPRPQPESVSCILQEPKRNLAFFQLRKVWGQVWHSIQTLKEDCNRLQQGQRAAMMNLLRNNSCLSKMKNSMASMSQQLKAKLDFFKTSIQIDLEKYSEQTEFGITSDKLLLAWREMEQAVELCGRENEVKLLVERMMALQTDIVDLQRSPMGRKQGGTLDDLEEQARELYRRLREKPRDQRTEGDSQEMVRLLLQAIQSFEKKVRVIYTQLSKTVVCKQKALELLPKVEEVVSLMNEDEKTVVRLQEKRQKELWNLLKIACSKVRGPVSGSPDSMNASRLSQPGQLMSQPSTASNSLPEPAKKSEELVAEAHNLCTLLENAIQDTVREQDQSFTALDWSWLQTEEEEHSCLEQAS

[9] = target: T6, Inhibitor of nuclear factor kappa-B kinase subunit epsilon (Homo sapiens) (UniProt Q14164); assay: Inhibition of recombinant IKKepsilon (unknown origin) using ulight-rpS6 as substrate at 20 uM after 2 hrs by LANCE ultra TR-FRET assay relative to control
T6 sequence (whole entry): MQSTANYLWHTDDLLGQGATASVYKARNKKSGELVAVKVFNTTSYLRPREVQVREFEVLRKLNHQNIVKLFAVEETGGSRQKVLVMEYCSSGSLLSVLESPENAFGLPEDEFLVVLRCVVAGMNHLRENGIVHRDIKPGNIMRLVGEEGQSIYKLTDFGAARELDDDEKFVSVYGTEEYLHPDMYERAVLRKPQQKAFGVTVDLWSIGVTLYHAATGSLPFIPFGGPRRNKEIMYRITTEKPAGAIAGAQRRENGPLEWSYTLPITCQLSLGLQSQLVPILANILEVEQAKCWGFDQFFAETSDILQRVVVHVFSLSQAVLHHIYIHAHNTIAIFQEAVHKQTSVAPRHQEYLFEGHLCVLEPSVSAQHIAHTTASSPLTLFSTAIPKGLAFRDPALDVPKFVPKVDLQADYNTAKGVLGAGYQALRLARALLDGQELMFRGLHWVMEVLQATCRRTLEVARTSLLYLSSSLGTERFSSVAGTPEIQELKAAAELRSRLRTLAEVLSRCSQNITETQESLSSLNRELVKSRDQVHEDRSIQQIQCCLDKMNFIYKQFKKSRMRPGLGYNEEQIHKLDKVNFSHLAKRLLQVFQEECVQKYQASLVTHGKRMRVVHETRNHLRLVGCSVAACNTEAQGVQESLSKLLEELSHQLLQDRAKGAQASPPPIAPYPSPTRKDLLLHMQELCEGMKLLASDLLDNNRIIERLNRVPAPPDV

[10] = target: T7, Inhibitor of nuclear factor kappa-B kinase subunit beta (Homo sapiens) (UniProt O14920); assay: Inhibition of recombinant IKKbeta (unknown origin) using ulight-IkappaomegaBalpha as substrate at 20 uM after 1 hr by LANCE ultra TR-FRET assay relative to control
T7 sequence (whole entry): T5 sequence (O14920 whole entry)

SMILES | inhibition [1] | pIC50 [2] | Activity [3] | fold change (FC) [4] | fold change (FC) (Jurkat) | pIC50 [5] | viability at 4 µM [6] | inhibition [7] | pIC50 [8] | inhibition [9] | inhibition [10]
CCCCCOc1cc2c(cc1-c1cc(/C=C/C(=O)O)ccc1O)C(C)(C)CCC2(C)C | 25% | – | – | – | – | – | – | – | – | – | –
CC1(C)CC=C(C#Cc2ccccc2)c2cc(/C=C/c3ccc(C(=O)O)cc3)ccc21 | – | 6.94 | 7.1% | 1.3 | – | – | – | – | – | – | –
COCCOCOc1ccc(C(=O)/C=C/c2ccc(C(=O)O)cc2)cc1C12CC3CC(CC(C3)C1)C2 | – | – | – | – | 20.7 | 5.48 | 28.5% | 56.3% | 4.93 | 15.8% | 43.9%
CC(=O)NCCCOc1cc(/C=C/C(=O)O)ccc1-c1ccc(O)c(C23CC4CC(CC(C4)C2)C3)c1 | – | – | – | – | 6.1 | – | 42.7% | 5% | – | 14.4% | 0%
O=C(O)/C=C/c1ccc(-c2ccc(O)c(C34CC5CC(CC(C5)C3)C4)c2)c(Cl)c1 | – | – | – | – | 74.3 | – | 6.6% | 41.3% | – | 24.1% | 40.6%
